Sampled rows, rich in hits. Any-hit rate of the full collection: about 1.8%.
PPC-1+TRAIL kill = compounds killing PPC-1 cancer cells with TRAIL present, primary screen, TRAIL potentiator project, ATPLite luminescence, uHTS | PPC-1 cells + TRAIL, ATPLite viability luminescence | cell killing (% activity), % at 4 µM or 5 µM | hit rate 0.41% among 220,000 | AID 1443, 2008;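 active means cell killing above 50% in the first pass at 4 µM, then a duplicate retest at 5 µM averaging 50% or more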;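 further: plate controls were cells with TRAIL plus DMSO for no effect and medium-only wells lacking cells for full effect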
beta cell repl = inducers of MIN6 beta-cell proliferation, primary screen, ATP luminescence, uHTS | MIN6 cells proliferation, ATPlite luminescence, 48 h; cells starved in 0.2% serum; 100% = growth in 10% serum | proliferation, % at 10 µM | hit rate 0.29% among 330,000 | AID 2380, 2010;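 active means compounds whose signal lies at least 3.5 SD above the mean of all wells on their plate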;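 further: 0% = DMSO-treated cells in low-serum medium and 100% = 10% serum control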
iPSC survival up = enhancers of single-cell hiPSC survival, primary screen, ATPlite luminescence | hit rate 0.044% among 360,000 | AID 602274, 2012 | survival enhancement, % at 20 µM | 100% = ROCK inhibitor wells, 0% = DMSO; in the data active means survival enhancement above about 18%;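 further: cells exposed to compounds for 16 hours before the ATP read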
FLuc inh counter = firefly luciferase enzyme inhibitors, primary screen, artefact control for luciferase-based inhibitor screens, biochemical, luminescence, ATPLite; Luciferin 4-monooxygenase (Photinus pyralis), P08659; 10 min; inhibition, % at 10 µM; hit rate 1.5% among 200,000; AID 1006, 2008;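 active means inhibition above about 50% when tested at 10 µM, limit read from the data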
Target sequence (P08659 whole entry, looked up): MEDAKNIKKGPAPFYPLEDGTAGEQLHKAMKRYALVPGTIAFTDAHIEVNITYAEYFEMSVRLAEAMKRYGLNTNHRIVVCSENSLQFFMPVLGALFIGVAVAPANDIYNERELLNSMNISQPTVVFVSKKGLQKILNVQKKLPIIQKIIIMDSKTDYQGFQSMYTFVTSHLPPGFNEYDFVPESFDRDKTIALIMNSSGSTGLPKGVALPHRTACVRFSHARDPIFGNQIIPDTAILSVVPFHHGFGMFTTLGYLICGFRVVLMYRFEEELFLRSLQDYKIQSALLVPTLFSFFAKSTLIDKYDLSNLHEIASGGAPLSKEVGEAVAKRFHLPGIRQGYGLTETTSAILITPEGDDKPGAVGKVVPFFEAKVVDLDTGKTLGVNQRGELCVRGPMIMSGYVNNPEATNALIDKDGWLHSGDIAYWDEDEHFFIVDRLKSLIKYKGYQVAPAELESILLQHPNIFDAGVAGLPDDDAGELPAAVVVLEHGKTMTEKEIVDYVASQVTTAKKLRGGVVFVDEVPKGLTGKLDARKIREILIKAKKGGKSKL
C8 TRAIL sens = viability loss with TRAIL in NB7+C8 cells, primary screen, TRAIL sensitizer project, cell-based, ATPlite luminescence; inhibition (viability loss, TRAIL sensitization), % at 10 µM; hit rate 1% among 360,000; AID 624354, 2012;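 active means compounds causing at least 50% loss of cell viability in the single-dose screen, relative to plate controls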
FLuc act counter = FLuc activators, initial screening, artefact control for FLuc-dependent activation tests, biochemical, ATPlite luminescence. Luciferin 4-monooxygenase (Photinus pyralis), P08659. ATPlite luciferase biochemical, 10 min; 0 = ATP-free wells, 1 = DMSO control. activation factor at 10 µM. 200,000 tested, under 10 active. AID 1027, 2008;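 active means luciferase activation factor, scaled between plate controls, of at least 2 with compound at 10 µM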
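Material: Luciferase/luciferin reagent mix; Doses: test compounds dosed from 2 mM stocks in 100% DMSO; Schedule: 10 min incubation after luciferase reagent addition, room temperature; Measured by: luminescence from luciferase reaction; Read-out: luminescence gain marking luciferase activators.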
* hit, by the source's call; nt = no result shown.

SMILES	PPC-1+TRAIL kill	beta cell repl	iPSC survival up	FLuc inh counter	C8 TRAIL sens	FLuc act counter
COc1ccc(-c2nsc3c(N4CCN(S(=O)(=O)c5ccccc5)CC4)ncnc23)cc1	-8.0	nt	nt	-4.2	nt	1
Cc1nc2ccc(NC(=O)c3nn(C(C)C)c(=O)c4ccccc34)cc2s1	7.5	0.5	-0.1	0.7	-12.3	1
Cc1cc(C)nc(Nc2nc(C(N)c3ccccc3)cs2)n1 (centres undefined)	nt	nt	-3.2	nt	27.8	nt
COc1ccccc1C(=O)Nc1nc(-c2cccs2)c(NC(C)=O)s1	48.7	-4.6	-3.1	50.1*	50.8*	0.5
COc1cccc(/C=N/NC(=S)Nc2cccnc2)c1	9.3	0.9	-1.1	15.5	21.8	0.8
O=C1C=CC2(O[C@H](c3ccccc3)[C@@H](c3ccccc3)O2)[C@H](Sc2ccccc2O)C1	nt	nt	1.2	nt	46.1	nt
c1cncc(CSc2ccc(-c3ccc4c(c3)OCO4)nn2)c1	1.7	-4.5	0.3	52.6*	11.3	0.5
CCOc1ccc(/C=C2/SC(=S)N(n3c(C)ccc3C)C2=O)cc1	4.5	-5.1	-1.4	23.9	50.5*	0.8
COc1ccc(-c2nnc(SCC#N)o2)cc1	9.6	-2.2	-1.4	-0.4	4.0	1
CC(C)Oc1cccc(-c2cc(C(=O)N3CCN(S(C)(=O)=O)CC3)c3ccccc3n2)c1	12.2	-2.3	-3.3	51.8*	14.1	0.5
Cc1cc(NC(=O)/C=C/c2ccc(F)cc2)n(-c2nc3ccccc3[nH]2)n1	45.0	0.0	-2.3	44.3	43.8	0.6
Nc1ncnc2c(C3OC(CO)C(O)C3O)scc12 (centres undefined)	nt	nt	-4.0	nt	56.7*	nt
CCOC(=O)c1cn(-c2ccc(F)c(F)c2F)c2c(F)c(F)c(F)cc2c1=O	-2.0	-2.1	1.5	-9.6	64.2*	1.1
Cc1ccn2cc(-c3ccc(O)c(O)c3)nc2c1	nt	-6.5	-0.8	nt	76.4*	nt
CCOC(=O)c1c(C)[nH]c(C(=O)OCC(=O)Nc2sccc2C(N)=O)c1C	nt	-4.9	0.0	nt	55.9*	nt
Cc1cc(C(=O)N/N=C/c2c(C)nn(-c3ccccc3)c2Cl)n[nH]1	5.0	-2.3	-0.3	nt	31.6	nt
COC(=O)C1=C(C)N(Cc2ccccc2)C(=NCC(C)C)N[C@H]1c1cccc(F)c1	nt	-6.2	-5.9	nt	15.4	nt
NC(=S)n1[nH]c(-c2ccc([N+](=O)[O-])cc2)c(N=Nc2cccc([N+](=O)[O-])c2)c1=O	1.5	nt	3.8	-1.7	52.9*	1
CCCc1cc(=O)[nH]c(SCC(=O)NC(=O)OCC)n1	-18.0	-2.0	-1.3	1.6	5.1	1
Cc1ccc(N2CC(C(=O)NCCS(=O)(=O)N3CCN(c4ccccc4)CC3)CC2=O)cc1C (centres undefined)	nt	3.6	-0.1	nt	11.1	nt
O=C(Nc1nccs1)c1ccc(-c2ccc([N+](=O)[O-])cc2)o1	27.7	nt	-0.4	20.6	23.4	0.8
Cc1nnc(C)n1/N=C/c1ccc2c(c1)OCCO2	10.7	-2.9	-1.3	-3.5	-9.0	1
COC(=O)Cc1ccc(NC(=O)c2ccccc2Cl)cc1	19.6	-1.9	-3.5	33.1	23.7	0.7
O=C(CSc1cn(Cc2ccccc2)c2ccccc12)Nc1nccs1	45.3	-6.3	-4.5	50.3*	-24.9	0.5
COc1cccc(/C=C2/Sc3ccc(C(=O)NCCN4CCCCCC4)cc3NC2=O)c1	nt	-7.9	-0.7	nt	75.4*	nt
SMILES	PPC-1+TRAIL kill	beta cell repl	iPSC survival up	FLuc inh counter	C8 TRAIL sens	FLuc act counter
CCOc1ccc(NC(=O)c2nsc(Cl)c2Cl)cc1	12.6	-3.4	1.3	50.7*	37.0	0.5
COc1ccc(OCC(=O)O/N=C(\N)Cc2cccs2)cc1	19.3	1.7	-0.8	-1.3	0.0	1
Cc1ccc(F)c(S(=O)(=O)NC(=O)C2(C)CCN2C(=O)c2cccc3ccccc23)c1 (centres undefined)	nt	nt	-0.3	nt	-4.7	nt
CCOC(=O)C1CCCN(C(=O)C(=O)c2cn(CC(=O)N3CCOCC3)c3ccccc23)C1 (centres undefined)	nt	-3.6	0.1	nt	0.6	nt
O=C(COC(=O)c1ccco1)Nc1ccc2c(c1)OCCO2	30.3	-1.3	-1.6	68.6*	2.3	0.3
CC[C@]12C(=O)N(C)C[C@H]([C@@H]3C(=O)N(C)C(=O)[C@@H]31)N2C(=O)c1ccc(F)cc1	nt	nt	-0.5	nt	-7.6	nt
CC(C)n1c(CN(C)c2ccccc2)nc2ccccc21	nt	-1.6	-0.2	nt	9.1	nt
N/C(=N\OC(=O)c1cccs1)c1ccccc1	15.7	-5.3	0.3	94.4*	11.2	0.1
Cc1cccc2sc(NNC(=O)c3ccc(S(=O)(=O)N4CCCC(C)C4)cc3)nc12 (centres undefined)	12.4	nt	0.5	0.8	66.9*	1
CSc1nnc(NC(=O)c2nc(S(=O)(=O)Cc3ccccc3F)ncc2Cl)s1	nt	-7.8	-0.4	nt	80.9*	nt
C/C(=N\NC(=O)c1nn(C)c(C)c1Br)c1cccc(NC(=O)c2ccc(F)cc2)c1	36.2	0.0	-1.5	69.2*	52.9*	0.3
O=C(CCl)Nc1ccccc1Sc1ccc(Cl)cc1	-6.9	-5.9	-5.0	-6.2	94.7*	1.1
CC1CN/C(=C\C(=O)c2ccc(Cl)cc2)C(=O)N1 (centres undefined)	28.2	-4.0	-2.8	51.3*	13.6	0.5
CCOc1ccc(NC(=S)NC(=O)c2c(Br)cnn2C)c([N+](=O)[O-])c1	31.6	-5.4	-1.5	64.1*	21.8	0.4
CNC(=S)Nc1ccc(-c2nc3ccc(C)cc3s2)cc1	40.1	-5.5	-3.6	49.2	47.5	0.5
O=C(/C=C/c1ccccc1)NC(NC(=S)Nc1ccc(Cl)cc1)C(Cl)(Cl)Cl (centres undefined)	-17.7	-6.1	-0.6	-5.3	52.2*	1.1
COc1cc2ccccc2cc1C(=O)NCC(c1cccs1)N(C)C (centres undefined)	21.6	-1.1	-0.6	63.8*	35.3	0.4
Nc1c(C(=O)N2CCOCC2)sc2nc3c(cc12)CCCC3	nt	-2.5	-0.2	nt	57.3*	nt
O=C(ONC1=NCCCCC1)c1ccc(Cl)cc1	-2.2	-3.4	2.6	-5.1	83.3*	1.1
CN1C(=O)C(CC(=O)Nc2ccc(F)cc2)N(NC(=O)c2cccc(F)c2)C1=S (centres undefined)	-3.0	-2.5	1.5	nt	0.2	nt
CCCCCCN[C@H]1CCC2C3CC=C4C[C@@H](O)CC[C@]4(C)C3CC[C@@]21C (some centres undefined)	nt	-6.6	-3.0	nt	1.9	nt
Cc1ccc2nc(N3CCN(C)CC3)c(C=O)c(=O)n2c1	nt	-3.1	-0.3	nt	-0.6	nt
Cc1cccc2sc(N(CCN(C)C)C(=O)/C=C/c3cccs3)nc12	16.6	-5.1	-1.7	-9.4	12.4	1.1
